# Laboratory results taken from ChEMBL document CHEMBL2346509, “Novel R-roscovitine NO-donor hybrid compounds as potential pro-resolution of inflammation agents” (2013).
# Activity calls are given as the source filed them. No cut-off for these calls is given here.
# Assays:
# Neutrophil [1] = assay: Induction of apoptosis in human neutrophils assessed as pre-necrotic cells after 6 hrs by annexin V/propidium iodide staining based flow cytometric analysis; assay type: functional, cell-based
# How it was run: (§1)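 Neutrophils isolated from peripheral blood of healthy volunteers (>96% purity), resuspended at 5 × 10^6/mL in IMDM with penicillin, streptomycin and 0.1% w/v BSA. Compounds from 50 mM DMSO stocks (final DMSO 0.04–0.12%) were added just before cells, in duplicate, at 37 °C, 5% CO2. Cells were stained with annexin V in Ca-containing HBSS on ice for 10 min in the dark, PI was added, and cells were analysed by flow cytometry. Diff-Quick morphology confirmed results.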
# Neutrophil [2] = assay: Induction of apoptosis in human neutrophils assessed as pre-necrotic cells at 3 to 10 uM after 6 hrs by annexin V/propidium iodide staining based flow cytometric analysis in presence of L-NAME; assay type: functional, cell-based
# How it was run: (§2)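 Human blood neutrophils at 5 × 10^6/mL in IMDM/0.1% BSA with antibiotics were pre-incubated for 15 min with L-NAME (prepared in IMDM) or with ODQ (10 μM; from a 10 mM stock in 0.01% NaOH). Test compounds were then added from DMSO stocks and cells cultured in duplicate at 37 °C, 5% CO2. Apoptosis was read by annexin V/PI flow cytometry.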
# Neutrophil [3] = assay: Induction of apoptosis in human neutrophils assessed as pre-necrotic cells at 3 to 10 uM after 6 hrs by annexin V/propidium iodide staining based flow cytometric analysis in presence of ODQ; assay type: functional, cell-based; how it was run: as §2
# Neutrophil [4] = assay: Induction of apoptosis in human neutrophils at 10 uM by annexin V/propidium iodide staining based flow cytometric analysis; assay type: functional, cell-based; conditions: TDE = time-dependent effect; how it was run: as §1
# Neutrophil [5] = assay: Induction of apoptosis in human neutrophils assessed as apoptotic cells at 3 uM after 6 hrs by annexin V/propidium iodide staining based flow cytometric analysis; assay type: functional; how it was run: as §1
# Neutrophil [6] = assay: Induction of apoptosis in human neutrophils assessed as pre-necrotic cells at 3 uM after 6 hrs by annexin V/propidium iodide staining based flow cytometric analysis; assay type: functional; how it was run: as §1
# Neutrophil [7] = assay: Induction of apoptosis in human neutrophils assessed as cellular shrinkage and nuclear pyknosis at 3 uM after 6 hrs by light microscopy analysis; assay type: functional, cell-based
# How it was run: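 Neutrophils isolated from healthy volunteers' citrated blood by dextran sedimentation and a density gradient (granulocytes at the 70:81 boundary, >96% pure). Cells at 5 × 10^6/mL in IMDM with penicillin/streptomycin and 0.1% BSA, 37 °C, 5% CO2, treated in duplicate. Final DMSO 0.04–0.12%. Cells cytocentrifuged, methanol-fixed 2 min, Diff-Quick stained, and scored for apoptotic morphology at 40× and 100×.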
# Neutrophil [8] = assay: Induction of apoptosis in human neutrophils assessed as secondary necrosis at 10 uM after 8 hrs by annexin V/propidium iodide staining based flow cytometric analysis
# Neutrophil [9] = assay: Induction of apoptosis in human neutrophils assessed as viable cells at 3 uM after 6 hrs by annexin V/propidium iodide staining based flow cytometric analysis; assay type: functional; conditions: read-out: Activity; how it was run: as §1
# Neutrophil [10] = assay: Induction of apoptosis in human neutrophils assessed as necrotic cells at 3 uM after 6 hrs by annexin V/propidium iodide staining based flow cytometric analysis; assay type: functional; how it was run: as §1
# Neutrophil [11] = assay: Induction of apoptosis in human neutrophils assessed as pre-necrotic cells at 3 uM after 6 hrs by annexin V/propidium iodide staining based flow cytometric analysis in presence of PTIO; assay type: functional, cell-based
# How it was run: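 Healthy-volunteer neutrophils (>96% pure) at 5 × 10^6/mL in IMDM with 0.1% BSA and penicillin/streptomycin, 37 °C, 5% CO2, in duplicate. Co-incubated with the NO scavenger PTIO, made directly in IMDM. Final DMSO 0.04–0.12%. Cells stained with annexin V (1/500 in CaCl2–HBSS binding buffer) 10 min on ice in the dark, then PI added before flow cytometry.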
SMILES,Activity (Neutrophil [1]),Activity (Neutrophil [2]),Activity (Neutrophil [3]),Activity (Neutrophil [4]),Activity (Neutrophil [5]) [%],Activity (Neutrophil [6]) [%],Activity (Neutrophil [7]),Activity (Neutrophil [8]),viability at 3 µM (Neutrophil [9]) [%],Activity (Neutrophil [10]) [%],Activity (Neutrophil [11])
CC[C@H](CO)Nc1nc(NCc2ccc(OCCCOC)cc2)c2ncn(C(C)C)c2n1,Dose-dependent effect,Active,Active,,,,,,,,
CC[C@H](CO)Nc1nc(NCc2ccc(OCCCO[N+](=O)[O-])cc2)c2ncn(C(C)C)c2n1,Dose-dependent effect,Active,Active,tde,86.9,0.017,Active,Active,12.5,0.63,inactive
CN1C(=O)[C@]23CC4=CC=C[C@H](O)[C@H]4N2C(=O)[C@@]1(CO)SS3,,,,,,,,,,,Active
CC[C@H](CO)Nc1nc(NCc2ccccc2)c2ncn(C(C)C)c2n1 [SELICICLIB],,Active,Active,tde,6.98,0.033,Active,Active,92.6,0.386,Active
CC[C@H](COC(=O)CCCO[N+](=O)[O-])Nc1nc(NCc2ccccc2)c2ncn(C(C)C)c2n1,Dose-dependent effect,Active,Active,tde,,,,Active,,,
CC[C@H](CO)Nc1nc(NCc2ccc(OCc3nonc3C(N)=O)cc2)c2ncn(C(C)C)c2n1,Dose-dependent effect,,,,,,,,,,
CC[C@H](CO)Nc1nc(NCc2ccc(OCc3no[n+]([O-])c3C(N)=O)cc2)c2ncn(C(C)C)c2n1,Dose-dependent effect,Active,Active,tde,,,,Active,,,
